Experimental data: ChEMBL document CHEMBL1833966, “Synthesis and evaluation of quinazolin-4-ones as hypoxia-inducible factor-1α inhibitors” (Bioorg Med Chem Lett, 2011)
Calls of active or inactive are those of the source. The calls are words filed in the database; no cut-off is given here.

What follows are compounds tested against T1, Hypoxia-inducible factor 1-alpha (Homo sapiens, UniProt Q16665) (assay: Inhibition of hypoxia-induced HIF1alpha activation in human ME180 cells by HRE3-Bla-[…] reporter gene assay). Settings: me-180.
Assay type: cell-based, ME-180
Procedure, shortened: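 HRE-bla ME-180 reporter cells, 2500 per well, given compound by pin transfer (261-fold dilution), then held 17 h at 37 °C under 1% oxygen. LiveBLAzer B/G FRET β-lactamase substrate added, 2.5 h at room temperature; fluorescence read at 405 nm excitation, 460 and 530 nm emission. IC50 is the mean of three independent experiments.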
Target sequence in this assay (Q16665 whole entry): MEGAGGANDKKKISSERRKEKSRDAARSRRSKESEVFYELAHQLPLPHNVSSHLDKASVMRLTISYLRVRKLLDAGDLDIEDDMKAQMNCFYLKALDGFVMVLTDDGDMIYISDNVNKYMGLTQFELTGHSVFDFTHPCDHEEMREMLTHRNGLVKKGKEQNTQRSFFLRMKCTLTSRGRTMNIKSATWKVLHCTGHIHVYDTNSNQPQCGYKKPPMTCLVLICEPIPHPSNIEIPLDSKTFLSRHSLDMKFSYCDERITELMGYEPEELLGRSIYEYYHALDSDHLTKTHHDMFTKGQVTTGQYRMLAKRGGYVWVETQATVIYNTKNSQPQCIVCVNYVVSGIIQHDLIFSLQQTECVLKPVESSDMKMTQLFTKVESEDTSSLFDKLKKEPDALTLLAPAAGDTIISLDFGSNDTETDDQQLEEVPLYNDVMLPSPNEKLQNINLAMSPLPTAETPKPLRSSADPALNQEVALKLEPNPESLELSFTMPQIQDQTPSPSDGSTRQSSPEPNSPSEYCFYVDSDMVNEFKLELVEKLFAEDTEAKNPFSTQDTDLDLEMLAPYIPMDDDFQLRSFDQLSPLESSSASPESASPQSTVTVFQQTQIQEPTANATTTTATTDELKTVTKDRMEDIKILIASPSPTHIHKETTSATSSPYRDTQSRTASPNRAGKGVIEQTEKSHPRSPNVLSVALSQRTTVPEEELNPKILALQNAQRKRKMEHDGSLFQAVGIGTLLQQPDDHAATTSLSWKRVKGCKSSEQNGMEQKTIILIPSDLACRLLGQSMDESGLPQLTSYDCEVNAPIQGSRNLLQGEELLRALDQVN

IC50	SMILES
Not Active	Cc1ccccc1-n1c(CN2CCN(C(=O)c3ccco3)CC2)nc2ccccc2c1=O
Not Active	O=C(c1ccco1)N1CCN(Cc2nc3ccccc3c(=O)n2-c2ccccc2Oc2ccccc2)CC1
Not Active	CC(C)(C)c1ccccc1-n1c(CN2CCN(C(=O)c3ccco3)CC2)nc2ccccc2c1=O
Not Active	O=C(c1ccco1)N1CCN(Cc2nc3ccccc3c(=O)n2-c2ccccc2F)CC1
Not Active	CCOc1ccccc1-n1c(CN2CCN(C(=O)c3ccco3)CC2)nc2ccc(I)cc2c1=O
Not Active	O=C(c1ccco1)N1CCN(Cc2nc3ccccc3c(=O)n2-c2ccc(F)cc2)CC1
Not Active	O=C(c1ccco1)N1CCN(Cc2nc3ccccc3c(=O)n2-c2ccccc2Cl)CC1
Not Active	O=C(c1ccco1)N1CCN(Cc2nc3ccccc3c(=O)n2-c2ccccc2)CC1
Not Active	CCOc1ccccc1-n1c(CN2CCN(C(=O)c3ccco3)CC2)nc2cccc(OC)c2c1=O
Not Active	O=C(c1ccco1)N1CCN(Cc2nc3ccccc3c(=O)n2-c2ccccc2OCc2ccccc2)CC1
Not Active	O=C(c1ccco1)N1CCN(Cc2nc3ccccc3c(=O)n2-c2ccccc2[N+](=O)[O-])CC1
Not Active	O=C(c1ccco1)N1CCN(Cc2nc3ccccc3c(=O)n2-c2ccccc2C(F)(F)F)CC1

The next lines start with the compound.

SMILES	IC50
CCOc1ccccc1-n1c(CN2CCN(C(=O)c3ccco3)CC2)nc2cc(OC)c(OC)cc2c1=O	Not Active
CCOc1ccccc1-n1c(CN2CCCCC2)nc2ccccc2c1=O	Not Active
COc1ccc(-n2c(CN3CCNCC3)nc3ccccc3c2=O)cc1	Not Active

Same assay, conditions: read-out: IC50

SMILES	IC50 [µM]
CC(C)COc1ccccc1-n1c(CN2CCNCC2)nc2ccccc2c1=O	6.2
COc1ccccc1-n1c(CN2CCN(C(=O)c3ccco3)CC2)nc2ccccc2c1=O	3.3
CCNc1ccccc1-n1c(CN2CCNCC2)nc2ccccc2c1=O	4.1
CCOc1ccccc1-n1c(CN2CCNCC2)nc2ccccc2c1=O	0.09
CCOc1ccccc1-n1c(CN2CCN(C(=O)c3ccco3)CC2)nc2cccc(C)c2c1=O	1.2
COc1ccc(C(F)(F)F)cc1-n1c(CN2CCNCC2)nc2ccccc2c1=O	0.2
CCSc1ccccc1-n1c(CN2CCNCC2)nc2ccccc2c1=O	3.5
CCOc1ccccc1-n1c(CN2CCCNCC2)nc2ccccc2c1=O	0.16
CCOc1ccccc1-n1c(CN2CCN(Cc3ccccc3)CC2)nc2ccccc2c1=O	27.5
CCOC(=O)N1CCN(Cc2nc3ccccc3c(=O)n2-c2ccccc2OCC)CC1	9.4
COc1ccc([N+](=O)[O-])cc1-n1c(CN2CCNCC2)nc2ccccc2c1=O	4.2
CCOc1ccccc1-n1c(CN2CCN(C(=O)c3ccco3)CC2)nc2ccccc2c1=O	0.43
O=c1c2ccccc2nc(CN2CCNCC2)n1-c1ccccc1OCc1ccccc1	22.9
CCOc1ccccc1-n1c(CN2CCOCC2)nc2ccccc2c1=O	27.6
CCOc1ccccc1-n1c(CN2CCN(C(C)=O)CC2)nc2ccccc2c1=O	0.47
CCOc1ccccc1-n1c(CN2CCN(C(=O)c3ccccc3)CC2)nc2ccccc2c1=O	1.7
CCOc1ccccc1-n1c(CC2CCN(C(=O)c3ccco3)CC2)nc2ccccc2c1=O	27.6
CCOc1ccccc1-n1c(CN2CCN(C)CC2)nc2ccccc2c1=O	0.81

What follows are compounds tested on ME-180 (assay: Inhibition of hypoxia-induced HIF1alpha protein accumulation in human HRE-bla-ME180 cells at 1 uM after 17 hrs by Western blot analysis). Settings: not given.
Assay type: functional, cell-based
Procedure, shortened: (§1)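 HRE-bla ME-180 cells, 1 × 10^6 per well, cultured 6 h, then exposed 17 h to compound in DMSO at 1% oxygen; DMSO under normal atmosphere as negative control. Lysis on ice with protease inhibitor, centrifugation, 25 ug protein on 10% Tris-Glycine SDS-PAGE, PVDF transfer. Blotted with anti-HIF-1α (1:250), β-actin (1:5000) loading control, HRP secondary, luminol detection.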

SMILES	inhibition
CCOc1ccccc1-n1c(CN2CCNCC2)nc2ccccc2c1=O	Active
CCOc1ccccc1-n1c(CN2CCOCC2)nc2ccccc2c1=O	inactive

The compounds below were run on ME-180 (assay: Inhibition of hypoxia-induced HIF1alpha protein accumulation in human HRE-bla-ME180 cells at 10 uM after 17 hrs by Western blot analysis). Settings: not given.
Assay type: functional, cell-based
Procedure, shortened: as §1

SMILES	inhibition
CCOc1ccccc1-n1c(CN2CCOCC2)nc2ccccc2c1=O	Active

Each compound was assayed against T1, Hypoxia-inducible factor 1-alpha (assay: Ratio of NCGC00056044 IC50 to compound IC50 for hypoxia-induced HIF1alpha activation in human ME180 cells by HRE3-Bla-[…] reporter gene assay). Settings: ME-180.
Assay type: cell-based
Target sequence in this assay (Q16665 whole entry, looked up): as the sequence (Q16665 whole entry) above

SMILES	Ratio IC50
CCOc1ccccc1-n1c(CN2CCNCC2)nc2ccccc2c1=O	5
